From PubChem
Compounds with a hit are over-represented: about 0.79% of the library has one in this group of screens.
hIAP activ: human IAP activators, primary screen, biochemical, luminescence, uHTS; 330,000 tested, 0.16% active; purified human IAP, CDP-Star luminescence, 30 min; active compounds read high; 1 = vehicle-only enzyme, 0 = enzyme-free background; Intestinal-type alkaline phosphatase (Homo sapiens), P09923; activation factor at 10 µM;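 active = activation factor of the enzyme at least 2-fold when tested at 20 µM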
Target sequence (P09923 whole entry, looked up): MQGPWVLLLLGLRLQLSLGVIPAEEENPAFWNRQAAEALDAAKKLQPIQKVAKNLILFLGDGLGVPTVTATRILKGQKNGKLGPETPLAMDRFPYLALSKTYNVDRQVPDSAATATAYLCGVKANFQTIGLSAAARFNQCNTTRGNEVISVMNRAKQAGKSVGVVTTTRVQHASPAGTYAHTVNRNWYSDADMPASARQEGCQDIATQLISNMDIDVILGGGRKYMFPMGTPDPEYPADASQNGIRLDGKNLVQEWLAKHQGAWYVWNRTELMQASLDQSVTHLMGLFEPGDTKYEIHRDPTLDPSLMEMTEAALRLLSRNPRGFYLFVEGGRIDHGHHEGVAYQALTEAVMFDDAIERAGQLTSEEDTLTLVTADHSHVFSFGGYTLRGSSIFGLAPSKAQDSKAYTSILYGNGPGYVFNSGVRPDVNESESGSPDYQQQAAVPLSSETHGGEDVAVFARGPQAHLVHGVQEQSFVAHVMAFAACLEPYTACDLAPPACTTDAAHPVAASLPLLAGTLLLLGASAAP
bIAP act: bovine intestinal alkaline phosphatase activators, primary screen, biochemical, bovine IAP, CDP-star luminescence | 200,000 tested, 0.17% active | purified bovine IAP, 30 min; active compounds read high; fold of DMSO-control signal, blank-subtracted | activation factor at 20 µM;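 active = activation factor of 2 or more at 20 µM, a signal rise over negative controls twice the positive control's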
mIAP activ: activators of mouse IAP, primary screen, biochemical, luminescence, uHTS. AID 2805, 2010. muIAP, CDP-Star luminescence, 30 min; active compounds read high; 1 = vehicle-only enzyme signal, 0 = enzyme-free wells. intestinal alkaline phosphatase [Mus musculus]. activation factor at 10 µM. 330,000 tested, 0.24% active;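 active = activation factor of at least 2 at 20 µM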
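Assay system: mouse IAP enzyme; Reagent: CDP-Star chemiluminescent phosphatase substrate; Compound: DMSO-dissolved test compounds; Incubation: 30 min, room temperature; Technique: luminescence from enzymatic CDP-Star hydrolysis; Controls: DMSO-only wells and no-enzyme negative control.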
mIAP inh: inhibitors of mouse IAP, primary screen, biochemical, luminescence, uHTS; 330,000 tested, 0.2% active; AID 2806, 2010; purified mouse IAP, CDP-Star luminescence, 30 min; intestinal alkaline phosphatase [Mus musculus]; inhibition, % at 10 µM;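 active = inhibition of at least 40% at 10 µM in the primary screen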;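 note: plate controls were DMSO with enzyme for no effect and no enzyme wells for full effect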
bIAP inh: bovine intestinal alkaline phosphatase inhibitors, primary screen, selectivity assay for TNAP inhibitor project, biochemical, bovine IAP, CDP-star luminescence; purified bovine IAP, 30 min; inhibition, % at 20 µM; 190,000 tested, under 10 active; AID 1019, 2008;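 active = over 50% inhibition of intestinal alkaline phosphatase at 20 µM in the single-dose screen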
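test system = bovine IAP enzyme | medium = DEA buffer 100 mM, pH 9.8, with MgCl2 1.0 mM, ZnCl2 0.02 mM | detection = luminescence | dosing = single compound dose of 20 µM, 2% DMSO final | incubation = 30 min reaction at room temperature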
hIAP block: human IAP inhibitors, primary screen, biochemical, luminescence, uHTS. Intestinal-type alkaline phosphatase (Homo sapiens), P09923. purified IAP, CDP-Star luminescence, 30 min. inhibition, % at 10 µM. 330,000 tested, 0.12% active;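 active = inhibition reaching a set limit with compound at 10 µM in the primary screen, cut at about 35% in these data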;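 note: plate controls were DMSO wells with enzyme for no effect and no-enzyme buffer wells for full effect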
* marks the source's active call; other numbers are inactive results; i = inactive; x = not tested or not shown.

SMILES | hIAP activ | bIAP act | mIAP activ | mIAP inh | bIAP inh | hIAP block
N#Cc1ncc(C(F)(F)F)cc1Sc1ccccc1N | 0.9 | 0.9 | 1.1 | -5 | 8 | 10
O=C(CN(C(=O)Cn1nnc(-c2ccccc2F)n1)c1cccc2c1CCCC2)NCc1ccccc1 | 1 | 2.2* | 1.5 | -51 | -121 | -2
CN(CCCS(=O)(=O)[O-])c1ccc(/C=C/c2ccc3ccccc3[n+]2C)cc1 | 0.81 | x | 0.98 | 2 | x | 19
Fc1ccc(NC(=S)NC2CC3CCCC(C2)N3Cc2cccs2)cc1 (stereo not drawn) | 1.1 | 1.4 | 2.8* | -181 | -41 | -8
O=C(NCc1ccc(C(F)(F)F)cc1)C1CC(c2cccc(F)c2)=NO1 (stereo not drawn) | 1.1 | x | 1 | -4 | x | -14
Nc1[nH]nc2nc(NCc3ccccc3)c3c(c12)CCN(Cc1ccccc1)C3 | 1 | 4.7* | 1.2 | -16 | -370 | -1
C/C(=N\Nc1cccc2cccnc12)c1ccccn1 | 2.1* | 1.2 | 0.9 | 10 | -17 | -106
Cc1cc(C(=O)N[C@H](c2ccccc2)[C@@]2(C)C[C@@H]2[C@@H](C)C(=O)Nc2ccc3ccccc3c2)n(C)n1 | 1.2 | 0.9 | 2.1* | -110 | 7 | -15
Cc1ccccc1Cn1nc(C)c(NC(=O)C2c3ccccc3Oc3ccccc32)c1C | 1.1 | 1 | 4.5* | -349 | 2 | -6
Cc1ccc(SCCNC(=S)Nc2ccc(C)c(C)c2)cc1 | 1.1 | 0.9 | 2.8* | -179 | 8 | -11
O=C(NN1C(=O)/C(=C/c2cccc(O)c2)SC1=S)c1ccccc1O | 1.6 | x | 0.62 | 38 | x | -63
COc1ccc([N+](=O)[O-])cc1N(CC(=O)Nc1ccccc1C(=O)NC(C)C)S(C)(=O)=O | 0.93 | 1 | 0.93 | 7 | 0 | 7
CCOP(=O)(OCC)C(NC(=O)Nc1ccc(Cl)cc1)c1ccccc1 (stereo not drawn) | 1.3 | 1 | 2* | -103 | 2 | -33
COC(=O)CSc1nc2cc3c(cc2cc1C)OCO3 | 0.98 | 0.9 | 0.94 | 6 | 13 | 2
Cc1cccc(C(=O)N/N=C/c2ccc[nH]2)c1 | 0.95 | 1 | 0.6 | 40* | 2 | 5
CC(=O)N1CCN(C(=O)COc2ccc(Br)cc2)CC1 | 1.1 | 1 | 0.97 | 3 | 2 | -12
COc1ccc(NC(=O)CSc2nnc(NC(=O)C3CCC3)s2)c(OC)c1 | 0.92 | x | 0.95 | 5 | x | 8
O=C(COC(=O)C12CC3CC(CC(Br)(C3)C1)C2)NNC(=O)c1ccccc1 | 0.97 | x | 1.1 | -6 | x | 3
Cc1cccc(OCC(=O)Nc2ncn[nH]2)c1C | 2* | x | 1 | -2 | x | -103
COc1cc(C(=O)NC(C)Cc2cccs2)cc(OC)c1OC (stereo not drawn) | 0.96 | 1.1 | 0.95 | 5 | -8 | 4
CCN(CC)c1ccc2cc(-c3nc4ccccc4n3C)c(=O)oc2c1 | x | 2.6* | x | x | -158 | x
Cc1ccc(NC(=S)NC2CCCCC2)cc1S(=O)(=O)N(C)C | 1.4 | 1.2 | 2.4* | -136 | -23 | -35
C[C@@H]1CN([C@H](C)CO)C(=O)Cc2cc(NC(=O)Nc3ccccc3)ccc2O[C@@H]1CN(C)Cc1ccc2c(c1)OCO2 | 1.1 | x | 2.1* | -113 | x | -9
Cc1ccc(OC(F)F)c(NC(=O)Nc2cccc(C(F)(F)F)c2)c1 | 1 | 0.7 | 2.1* | -106 | 28 | -2
COCCn1c(N/N=C(C)/C=C/c2ccccc2)nc2c1c(=O)[nH]c(=O)n2C | x | 2.8* | x | x | -179 | x
SMILES | hIAP activ | bIAP act | mIAP activ | mIAP inh | bIAP inh | hIAP block
Cc1ccc(NC(=O)C(Cc2ccccc2)NC(=O)OCc2ccccc2)cc1C (stereo not drawn) | 1.1 | 1 | 2.1* | -111 | -3 | -7
CC(C(=O)NCc1ccco1)n1ccc2cc(S(=O)(=O)N3CCCC3)ccc21 (stereo not drawn) | 1.1 | x | 1 | -4 | x | -5
COC(=O)c1cc(C(=O)OCC(=O)NCc2ccc3c(c2)OCO3)cc([N+](=O)[O-])c1 | 1 | 1 | 0.91 | 9 | 2 | -4
COc1cc2cc(C(=O)N(C)C3CCS(=O)(=O)C3)[nH]c2cc1OC (stereo not drawn) | 1 | x | 1 | -4 | x | -4
COc1ccc(O)c(/C=N/n2c(-c3ccco3)csc2=Nc2cccnc2)c1 | 0.93 | 0.9 | 0.87 | 13 | 10 | 7
C=Cc1ccc(CN2CCCN(Cc3ccc(Cl)cc3)S2(=O)=O)cc1 | 0.87 | x | 1 | -2 | x | 13
COc1ccccc1NS(=O)(=O)c1ccc(/C=C/C(=O)O)cc1 | 0.92 | 0.8 | 0.97 | 3 | 16 | 8
CC1=CC(C)(C)N2C(=O)C3(N=C(N)NC(Nc4ccccc4)=N3)c3cc(C)cc1c32 (stereo not drawn) | 0.98 | 2.3* | 2.2* | -121 | -134 | 2
O=C(Nc1ccc(Cl)c(Cl)c1)Nc1cc(C(=O)NC2CC2)ccc1Cl | 1.1 | 1 | 2.2* | -116 | 3 | -15
CCOC(=O)c1ccc(NC(=O)NCc2ccc(OC)cc2)cc1 | 0.98 | 1.1 | 2.2* | -119 | -6 | 2
COc1ccc(NC(=O)Nc2cccc3c2O[C@H](CN(C)S(=O)(=O)c2ccc(OC)cc2)[C@@H](C)CN([C@H](C)CO)C3=O)cc1 | 1.2 | x | 1.1 | -6 | x | -18
CC(=O)Nc1ccc(NC(=O)Nc2cccc(Cl)c2)cc1 | 1.2 | x | 1.7 | -73 | x | -22
O=C(Nc1ccc2ccccc2c1)c1cn(-c2ccccc2)nc1-c1cccs1 | 0.87 | 1 | 2.1* | -114 | -2 | 13
Cc1ccn2c(Nc3ccccc3C)c(-c3ccccn3)nc2c1 | 1.2 | 2.1* | 0.88 | 12 | -112 | -22
O=C(Nc1ccc(Cl)cc1)Nc1ccc(-c2cnco2)cc1 | 0.94 | x | 2* | -105 | x | 6
Cc1cc(C(=O)OCC(=O)Nc2ccccc2[N+](=O)[O-])c2ccccc2n1 | 0.85 | 2.1* | 1 | -4 | -108 | 15
S=C(Nc1ccc(Br)cc1)NC1CCCC1 | 1.2 | 1.1 | 2.1* | -107 | -11 | -18
Nc1nc(SCC(=O)Nc2cccnc2Cl)n[nH]1 | 1.2 | 1 | 1.1 | -8 | 0 | -16
O=C(Nc1ccc(F)cc1)Nc1ccc(S(=O)(=O)N2CCCC2)cc1 | 1 | x | 1.9 | -93 | x | -2
Cc1cc(OCCCCn2ccnc2)cc(C)c1Cl | 1.1 | 16* | 0.96 | 4 | i | -15
COc1ccccc1OCC(=O)NNC(=O)CCCC(=O)NNC(=O)COc1ccccc1OC | 0.77 | x | 0.85 | 15 | x | 24
